29 compounds from ChEMBL document CHEMBL1817635, “Ellipticines and 9-acridinylamines as inhibitors of D-alanine:D-alanine ligase” (Bioorg Med Chem, 2011) can be followed below.

Assay [1] concerns Escherichia coli. Put plainly: Antimicrobial activity against Escherichia coli 1411 after 18 hrs by broth microdilution method. The settings on record: Escherichia coli, 1411, 18 h. Type of assay: functional. Background: Dilution methods test growth across graded concentrations, often in twofold steps.
The test system of assay [2] is Staphylococcus aureus. Put plainly: Antimicrobial activity against Staphylococcus aureus SH1000 after 18 hrs by broth microdilution method. The settings on record: SH1000, 18 h. The format is functional.
The nature of assay [3]: Inhibition of Escherichia coli DdlB assessed as residual activity of the enzyme assessed as orthophosphate formation after 20 mins by malachite green reagent method.
Assay [4] deals with Escherichia coli. Put plainly: Inhibition of Escherichia coli DdlB assessed as residual activity of the enzyme assessed as orthophosphate formation at 250 uM after 20 mins by malachite green reagent method. In a few lines: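 Purified His-tagged E. coli DdlB, diluted in 50 mM Hepes pH 7.2 with 1 mM DTT. Reaction at 37 °C in 50 mM Hepes pH 8.0, 3.25 mM MgCl2, 6.5 mM (NH4)2SO4, D-Ala, ATP and 5% DMSO. Incubated 20 min, then malachite green reagent added and A650 read after 5 min. Duplicates, with parallel testing in 0.005% Triton X-114.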

Assay [5] concerns Escherichia coli. Put plainly: Antimicrobial activity against AcrAB-deficient Escherichia coli SM1411 after 18 hrs by broth microdilution method. The format is functional. The settings on record: SM1411, 18 h.
The test system of assay [6] is Staphylococcus aureus. In words: Effect on membrane integrity in Staphylococcus aureus SH1000 at four times MIC after 10 mins by BacLight assay. Type of assay: functional.
Assay [7] has as its system Staphylococcus aureus. In words: Antimicrobial activity against Staphylococcus aureus 8325-4 after 18 hrs by broth microdilution method. The format is functional. The settings on record: 8325-4, 18 h. Summed up:
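Broth microdilution MIC following British Society for Antimicrobial Chemotherapy guidelines, run against S. aureus […] 8325-4.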

In brackets after ≈: the same amount, converted by molar mass.

In general, MIC refers to the lowest concentration that inhibits growth of the organism. The term IC50 denotes the midpoint of a concentration-inhibition curve.

With `CCN(CC)Cc1cc(Nc2c3ccc(Cl)cc3nc3ccc(OC)cc23)ccc1O`, the MIC is 256 µg/mL (≈ 587 µM) in assay [1], 128 µg/mL (≈ 294 µM) in assay [2] and 128 µg/mL (≈ 294 µM) in assay [5]. For the same compound, the 50% inhibitory concentration (IC50) in assay [3] is 320 µM. The Activity in assay [4] worked out at 46%.
Take `Cc1c2cnccc2c(C)c2c1c1cc(Br)ccc1n2C`: the IC50 in assay [3] was 297 µM.
As for `COc1cc(NCCCNc2c3ccc(Cl)cc3nc3ccc(OC)cc23)c2ncccc2c1`, the figures for the minimum inhibitory concentration (MIC) in assay [1], in assay [2] and in assay [5] were over 256 µg/mL, 256 µg/mL (≈ 541 µM) and over 256 µg/mL, respectively. Further, the IC50 in assay [3] turned out to be 90 µM. For the same compound, in assay [4], the Activity was 13%.
As to `COc1ccc2nc3cc(Cl)ccc3c(Nc3ccc(O)c(CN(CCCl)CCCl)c3)c2c1`, the Activity in assay [4] turned out to be 22%.
In the case of `Cc1c2cc[n+](C)cc2c(C)c2c1[nH]c1cc(F)ccc12.[I-]`, the values for the MIC in assay [1], in assay [2] and in assay [5] were over 256 µg/mL, over 256 µg/mL and 4 µg/mL, respectively. The IC50 in assay [3] turned out to be 64 µM.
As to `Cc1c2c[n+](C)ccc2c(C)c2c1c1cc(Br)ccc1n2C.[I-]`, the figures for the minimal inhibitory concentration (MIC) in assay [1], in assay [2] and in assay [5] were 32 µg/mL, 2 µg/mL and 1 µg/mL, respectively. For the same compound, in assay [3], the IC50 turned out to be 36 µM. In addition, the Activity in assay [6] is 42.4%.
Turning to `C=CCc1cc(Nc2c3ccc(Cl)cc3nc3ccc(OC)cc23)cc(CN(CC)CC)c1O`, the MIC was over 256 µg/mL in assay [1], 32 µg/mL (≈ 67.2 µM) in assay [2] and over 256 µg/mL in assay [5]. In assay [3], the IC50 is 161 µM. For the same compound, the values for the Activity in assay [4] and in assay [6] were 27% and 47.7%, respectively.
In the case of `Cc1c2cnccc2c(C)c2c1c1ccc(F)cc1n2C`, the MIC in assay [1], in assay [2] and in assay [5] was over 256 µg/mL throughout. Moreover, the IC50 in assay [3] was determined as 90 µM.
With `COc1ccc2c(c1)c1c(C)c3cnccc3c(C)c1n2C`, the IC50 in assay [3] was determined as 184 µM.
On to `COc1ccc2nc3cc(Cl)ccc3c(Nc3ccc(O)c(CN4CCN(C)CC4)c3)c2c1`, for which the MIC is over 256 µg/mL in assay [1], 64 µg/mL (≈ 138 µM) in assay [5] and 32 µg/mL (≈ 69.1 µM) in assay [7]. Besides, the IC50 in assay [3] was found to be 162 µM. In assay [6], this compound displayed an Activity of 48.7%.
For the compound `COc1ccc2[nH]c3c(C)c4cc[n+](C)cc4c(C)c3c2c1.[I-]`, the MIC in assay [1] was determined as 256 µg/mL; in assay [2], 32 µg/mL; in assay [5] it was 8 µg/mL. Besides, the IC50 in assay [3] was determined as 65 µM. For the same compound, the Activity in assay [6] was 16%.
As for `Cc1c2cc[n+](C)cc2c(C)c2c1[nH]c1ccccc12.[I-]`, the MIC in assay [1] was found to be 64 µg/mL; in assay [2], 16 µg/mL; in assay [5] it was 4 µg/mL. Also, in assay [3], the IC50 stood at 46 µM. In assay [6], this compound had an Activity of 37.3%.
In the same order, the values of `Cc1c2ccncc2c(C)c2c1[nH]c1ccc(Br)cc12` are over 256 µg/mL, 16 µg/mL (≈ 49.2 µM), 16 µg/mL (≈ 49.2 µM), 86 µM and 49.6%.
Turning to `COc1cc(Nc2c3ccc(Cl)cc3nc3ccc(OC)cc23)c2ncccc2c1`, the MIC in assay [1], in assay [2] and in assay [5] was over 256 µg/mL throughout. For the same compound, the IC50 in assay [3] was 32 µM. Moreover, the Activity in assay [4] is 25%.
In the case of `COc1cc2c(cc1CN(C)C)[nH]c1c3ccc(Cl)cc3ncc21`, the MIC in assay [1] came out at 128 µg/mL (≈ 377 µM); in assay [2], 256 µg/mL (≈ 753 µM); in assay [5], 32 µg/mL (≈ 94.2 µM).
Take `COc1ccc2nc3cc(Cl)ccc3c(Nc3ccc(C(O)CCN(C)C)cc3)c2c1` (configuration not stated): the minimal inhibitory concentration (MIC) was over 256 µg/mL in assay [1], 256 µg/mL (≈ 587 µM) in assay [2] and 128 µg/mL (≈ 294 µM) in assay [5]. Further, the IC50 in assay [3] is 135 µM. Further, the Activity in assay [4] came out at 38%.
As for `CCN(CC)Cc1cc2[nH]c3c4ccc(Cl)cc4ncc3c2cc1OC.Cl.Cl.Cl`, the MIC in assay [1], in assay [2] and in assay [5] was over 256 µg/mL each time. The IC50 in assay [3] was found to be 330 µM.
Consider `COc1ccc2nc3cc(Cl)ccc3c(NCCNc3c4ccc(Cl)cc4nc4ccc(OC)cc34)c2c1`, for which the Activity in assay [4] is 27%.
Consider `Cc1c2ccncc2c(C)c2c1[nH]c1ccc(O)cc12`, for which the MIC in assay [1] was 16 µg/mL (≈ 61 µM); in assay [2], 8 µg/mL (≈ 30.5 µM); in assay [5] it was 8 µg/mL (≈ 30.5 µM). In assay [3], the IC50 was 192 µM. This compound also yielded an Activity in assay [6] of 71.9%.
On to `CCN(CC)Cc1cc(Nc2c3ccc(Cl)cc3nc3c(OC)ccc(Cl)c23)ccc1O`, for which the MIC in assay [1], in assay [2] and in assay [5] was over 256 µg/mL each time. In assay [3], the IC50 worked out at 119 µM. Also, in assay [4], the Activity was determined as 40%.
As to `CCc1cccc2c1[nH]c1c(C)c3ccncc3c(C)c12`, the MIC in assay [1] is over 256 µg/mL; in assay [2], 8 µg/mL (≈ 29.2 µM); in assay [5], over 256 µg/mL. Moreover, the IC50 in assay [3] worked out at 125 µM. In assay [6], this compound displayed an Activity of 34.2%.
For `CCCCCCCCN(CCCCCCCC)Cc1cc(Nc2c3ccc(Cl)cc3nc3ccc(OC)cc23)ccc1O`, the Activity in assay [4] was 86%.
Take `CC(=O)[O-].COc1ccc2[nH]c3c(C)c4cc[n+](C)cc4c(C)c3c2c1`: the MIC in assay [1] came out at 256 µg/mL; in assay [2] it was 64 µg/mL; in assay [5], 4 µg/mL. In assay [3], the IC50 came to 89 µM.
The corresponding values for `CCN(CC)Cc1cc2[nH]c3c4ccc(Cl)cc4ncc3c2cc1OC` are 256 µg/mL (≈ 696 µM), 256 µg/mL (≈ 696 µM), 32 µg/mL (≈ 87 µM) and 623 µM.
Take `Cc1c2ccncc2c(C)c2c1[nH]c1cc(F)ccc12`: the minimal inhibitory concentration (MIC) was over 256 µg/mL in assay [1], 4 µg/mL (≈ 15.1 µM) in assay [2] and 8 µg/mL (≈ 30.3 µM) in assay [5]. Further, the IC50 in assay [3] was 103 µM. For the same compound, in assay [6], the Activity came to 42.8%.
For the compound `COc1ccc2[nH]c3c(C)c4ccncc4c(C)c3c2c1`, the MIC in assay [1], in assay [2] and in assay [5] was over 256 µg/mL in each case. Further, the IC50 in assay [3] was found to be 60 µM.
Consider `Cc1c2cc[n+](C)cc2c(C)c2c1[nH]c1ccc(Br)cc12.[I-]`, for which the MIC in assay [1] stood at 16 µg/mL; in assay [2] it was 8 µg/mL; in assay [5], 4 µg/mL. Further, the IC50 in assay [3] was 23 µM. In assay [6], the Activity turned out to be 29.8%.
Consider `COc1ccc2c(c1)c1c(C)c3cnccc3c(C)c1n2CCCN`, for which the MIC in assay [1] stood at 32 µg/mL (≈ 96 µM); in assay [5], 8 µg/mL (≈ 24 µM); in assay [7], 32 µg/mL (≈ 96 µM). In assay [3], the IC50 was found to be 70 µM.
For `COc1ccc2nc3cc(Cl)ccc3c(Nc3ccc(O)c(CN4CCCC4)c3)c2c1`, the MIC was 256 µg/mL (≈ 590 µM) in assay [1], 64 µg/mL (≈ 147 µM) in assay [2] and 256 µg/mL (≈ 590 µM) in assay [5]. Also, the IC50 in assay [3] was 102 µM. Further, the Activity in assay [4] was found to be 20%.
